Experimental data published in ChEMBL document CHEMBL3259537, “Design of a truncated cardiotoxin-I analogue with potent insulinotropic activity” (J Med Chem, 2014).
Activity calls are given as the source filed them. The rule behind the calls is not given here.

How the values were obtained:
[1] = test system: INS-1E; experiment: Inhibition of [86]-Rb+-efflux in rat INS-1E cells at 10^8 to 10'6 M incubated for 30 mins followed by high-phosphate buffer addition by scintillation counting analysis; assay type: functional, cell-based; settings: in the assay text read “high-potassium” for “high-phosphate”
Outline: (§1)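 INS-1E cells (2×10^5/well) were loaded overnight at 37 °C with 86RbCl (0.02 µCi/mL) in medium. They were then incubated 30 min at 37 °C in low-K buffer (4.6 mM KCl, pH 7.4) ± peptide, switched to high-K buffer (140 mM KCl) ± peptide, and efflux was followed over time by scintillation counting. Efflux is % of total 86Rb+ (medium plus cells); IC50 values are from three independent experiments in triplicate.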

[2] = Induction of intracellular calcium release in rat INS-1E cells by fluorescence assay; assay type: functional, cell-based
Outline: (§2)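 INS-1E cells were harvested by scraping (5×10^5 cells/mL) and loaded 30 min at 37 °C with 4 μM Fura-2-AM plus 2.5 mM probenecid in KRBH (10 mM glucose, pH 7.4). After washing, 20000 cells/well were read immediately after peptide addition (10^-12–10^-5 M range) at excitation 340/380 nm, emission 495 nm. [Ca2+]i was calculated by the Grynkiewicz equation (Kd 225 nM).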

[3] = Cytotoxicity against rat INS-1E cells by LDH assay; assay type: cell-based
Outline: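 INS-1E cells were seeded at 2×10^4 cells/well and grown 24 h at 37 °C, then exposed to increasing peptide concentrations in serum-free medium. LDH released into the medium from dead cells was measured with a commercial kit and expressed as % of maximum LDH release after cell lysis.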

[4] = test system: INS-1E; experiment: Induction of intracellular calcium release in rat INS-1E cells at 10^-6 M by fluorescence assay; assay type: functional, cell-based; outline: as §2
[5] = test system: INS-1E; experiment: Insulinotropic activity in rat INS-1E cells assessed as insulin exocytosis at 10^-6 M after 2 hrs by RIA; assay type: functional, cell-based
Outline: (§3)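 INS-1E cells (2×10^5/well) were seeded 2 days before use. They were starved 2 h in glucose-free KRBH with 0.1% BSA, washed, and held another 30 min at 37 °C. Cells were then incubated 2 h at 37 °C with peptide, with 20 mM glucose or without glucose. Secreted insulin in the medium was measured by RIA against a rat insulin standard.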

[6] = test system: INS-1E; experiment: Insulinotropic activity in rat INS-1E cells assessed as insulin exocytosis after 2 hrs by RIA in presence of glucose; assay type: functional, cell-based; outline: as §3
[7] = test system: INS-1E; experiment: Insulinotropic activity in rat INS-1E cells assessed as insulin exocytosis after 2 hrs by RIA in presence of adenylyl cyclase inhibitor 2',5'-dideoxy-adenosine; assay type: functional, cell-based
Outline: (§4)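 INS-1E cells (2×10^5/well) were pretreated 30 min with H89 (40 μM) or 2',5'-dideoxyadenosine (50 μM). They were then starved 2 h plus 30 min in glucose-free KRBH/0.1% BSA and incubated 2 h at 37 °C with peptide ± 20 mM glucose. Insulin in the medium was quantified by RIA against a rat insulin standard.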

[8] = test system: INS-1E; experiment: Insulinotropic activity in rat INS-1E cells assessed as insulin exocytosis after 2 hrs by RIA in presence of PKA inhibitor H89; assay type: functional, cell-based; outline: as §4
[9] = test system: INS-1E; experiment: Insulinotropic activity in rat INS-1E cells assessed as insulin exocytosis after 2 hrs by RIA in presence of Ca2+ channel blocker nifedipine; assay type: functional, cell-based; outline: as §3
[10] = test system: INS-1E; experiment: Effect on NGF-induced intracellular calcium release in rat INS-1E cells at 10^-9 M by fluorescence assay; assay type: functional, cell-based
[11] = test system: INS-1E; experiment: Effect on NGF-induced intracellular calcium release in rat INS-1E cells at 10^-8 to 10^-5 M by fluorescence assay; assay type: functional, cell-based
[12] = test system: INS-1E; experiment: Insulinotropic activity in rat INS-1E cells assessed as insulin exocytosis after 2 hrs by RIA in presence of K-ATP channel opener diazoxide; assay type: functional, cell-based; outline: as §3
[13] = test system: INS-1E; experiment: Insulinotropic activity in rat INS-1E cells assessed as insulin exocytosis after 2 hrs by RIA in presence of ATP depletor 2-deoxy-D-glucose; assay type: functional, cell-based; outline: as §3
[14] = test system: Aorta; experiment: Induction of rat aortic ring contraction at 10'5 M; assay type: functional, tissue-based
[15] = test system: INS-1E; experiment: Inhibition of [86]-Rb+-efflux in rat INS-1E cells incubated for 30 mins followed by high-phosphate buffer addition by scintillation counting analysis; assay type: functional, cell-based; settings: in the assay text read “high-potassium” for “high-phosphate”; outline: as §1

EC50 [2] [nM]	Structure (SMILES)	inhibition [1]	Activity [3]	Activity [4]	Activity [5]	Activity [6]	Activity [7]	Activity [8]	Activity [9]	Activity [10]	Activity [11]	Activity [12]	Activity [13]	Activity [14]	Activity [15]
	CN(CCc1ccc(Cl)c(Cl)c1)CC(O)COc1ccc(NS(C)(=O)=O)cc1 (stereo unspecified)	Active													
2.14	CC(C)C[C@@H]1NC(=O)[C@H](CO)NC(=O)[C@H](CC(N)=O)NC(=O)[C@H](CCCCN)NC(=O)[C@@H]2CCCN2C(=O)[C@@H](NC(=O)[C@@H](N)C(C)C)CSSC[C@@H](C(=O)N[C@H]2CSSC[C@H](C(=O)N[C@@H](CC(N)=O)C(=O)O)NC(=O)[C@H](CCCNC(=N)N)NC(=O)[C@H](CC(=O)O)NC(=O)[C@H]([C@@H](C)O)NC(=O)[C@H](CC(N)=O)NC2=O)NC(=O)[C@H](C(C)C)NC(=O)[C@H](Cc2ccc(O)cc2)NC(=O)[C@H](CCCCN)NC(=O)[C@H](C(C)C)NC(=O)[C@H](CC(C)C)NC1=O		Non-toxic												
	CC(C)C[C@@H]1NC(=O)[C@H](CO)NC(=O)[C@H](CC(N)=O)NC(=O)[C@H](CCCCN)NC(=O)[C@@H]2CCCN2C(=O)[C@@H](NC(=O)[C@@H](N)C(C)C)CSSC[C@@H](C(=O)N[C@H]2CSSC[C@H](C(=O)N[C@@H](CC(N)=O)C(=O)O)NC(=O)[C@H](CCCNC(=N)N)NC(=O)[C@H](CC(=O)O)NC(=O)[C@H]([C@@H](C)O)NC(=O)[C@H](CC(N)=O)NC2=O)NC(=O)[C@H](CCCCN)NC(=O)[C@H](Cc2ccc(O)cc2)NC(=O)[C@H](CCCCN)NC(=O)[C@H](C(C)C)NC(=O)[C@H](CC(C)C)NC1=O		Non-toxic	Active	Active	Dose-dependent effect	Dose-dependent effect	Dose-dependent effect	inactive	inactive	Active	Active	Active	inactive	Dose-dependent effect
